Assay results reported in ChEMBL document CHEMBL3425469, “Discovery of imidazo[2,1-b]thiazole HCV NS4B inhibitors exhibiting synergistic effect with other direct-acting antiviral agents” (J Med Chem, 2015).

Tests used:
Hepatitis C virus [1] = assay: Antiviral activity against Hepatitis C virus genotype 1b Con 1 infected in human HuH7 cells at 10 uM after 72 hrs by luciferase assay; format: functional, Hepacivirus hominis; settings: genotype 1b Con 1, Huh-7, 72 h
Outline: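 Huh-7 cells carrying a GT1b Con1 bicistronic luciferase replicon, 8000 cells/well. Compound tested at 10 µM in 0.5% DMSO final, 37°C for 72 h. Replicon signal read as luciferase (Bright-Glo) and reported as percentage inhibition at 10 µM. Cell proliferation measured in parallel with CellTiter-Fluor. Values are the average of at least two independent determinations.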

[2] = Cytotoxicity against human HuH7 cells assessed as cell proliferation by cell titer assay; format: cell-based, Huh-7
Outline: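 Huh-7 cells carrying GT1b Con1 bicistronic replicon seeded at 8000 cells/well; compound added at 0.5% DMSO final, 37°C for 72 h. Proliferation read with CellTiter-Fluor reagent per manufacturer; CC50 fitted from concentration-response, average of at least two independent determinations.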

Hepatitis C virus [3] = assay: Antiviral activity against Hepatitis C virus genotype 1b Con1 infected in human HuH7 cells after 72 hrs by luciferase assay; format: functional, cell-based, Hepacivirus hominis; settings: genotype 1b Con 1, Huh-7, 72 h
Outline: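 Huh-7 cells stably carrying a genotype 1b Con1 bicistronic luciferase replicon, seeded at 8000 cells/well. Compounds were added at 0.5% DMSO final and incubated at 37°C for 72 h. Read-out was Bright-Glo luciferase, with cell proliferation measured by CellTiter-Fluor. EC50 is the mean of at least two independent runs. Some values are given as percent inhibition at 10 µM.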

Hepatitis C virus [4] = assay: Antiviral activity against Hepatitis C virus genotype 1b harboring A156T NS3/4A mutation transfected in human HuH7 cells after 72 hrs by luciferase assay; format: functional, cell-based, Hepacivirus hominis; settings: Huh-7, 72 h
Outline: (§1)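 Huh-7 cells were transiently electroporated with genotype 1b replicon RNA carrying the specified mutation and plated at 10000 cells/well. Compounds were added at 0.5% DMSO final for 72 h at 37°C. Read-out was Bright-Glo luciferase. EC50 is the mean of two independent runs within 2-fold of each other. A reference drug EC50 was measured alongside each mutant replicon to validate it.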

Hepatitis C virus [5] = assay: Antiviral activity against Hepatitis C virus genotype 1b harboring P495A NS5B (thumb 1) mutation transfected in human HuH7 cells after 72 hrs by luciferase assay; format: functional, cell-based, Hepacivirus hominis; settings: Huh-7, 72 h; outline: as §1
Hepatitis C virus [6] = assay: Antiviral activity against Hepatitis C virus genotype 1b harboring Y448H NS5B (palm) mutation transfected in human HuH7 cells after 72 hrs by luciferase assay; format: functional, cell-based, Hepacivirus hominis; settings: Huh-7, 72 h; outline: as §1
Hepatitis C virus [7] = assay: Antiviral activity against Hepatitis C virus genotype 1b harboring Y93H NS5A mutation transfected in human HuH7 cells after 72 hrs by luciferase assay; format: functional, cell-based, Hepacivirus hominis; settings: Huh-7, 72 h; outline: as §1
Hepatitis C virus [8] = assay: Antiviral activity against Hepatitis C virus genotype 1b harboring Q26R mutation transfected in human HuH7 cells after 72 hrs by luciferase assay; format: functional, cell-based, Hepacivirus hominis; settings: Huh-7, 72 h; outline: as §1
Hepatitis C virus [9] = assay: Antiviral activity against Hepatitis C virus genotype 1b harboring V105M mutation transfected in human HuH7 cells after 72 hrs by luciferase assay; format: functional, cell-based, Hepacivirus hominis; settings: Huh-7, 72 h; outline: as §1
Hepatitis C virus [10] = assay: Antiviral activity against Hepatitis C virus genotype 1b harboring S282T NS5B (active site) mutation transfected in human HuH7 cells after 72 hrs by luciferase assay; format: functional, cell-based, Hepacivirus hominis; settings: Huh-7, 72 h; outline: as §1
Hepatitis C virus [11] = assay: Antiviral activity against Hepatitis C virus genotype 1b harboring M423I NS5B (thumb 2) mutation transfected in human HuH7 cells after 72 hrs by luciferase assay; format: functional, cell-based, Hepacivirus hominis; settings: Huh-7, 72 h; outline: as §1
Hepatitis C virus [12] = assay: Antiviral activity against Hepatitis C virus genotype 1b harboring H3R NS4B mutation transfected in human HuH7 cells after 72 hrs by luciferase assay; format: functional, cell-based, Hepacivirus hominis; settings: Huh-7, 72 h; outline: as §1
Hepatitis C virus [13] = assay: Antiviral activity against Hepatitis C virus genotype 1b harboring H94R mutation transfected in human HuH7 cells after 72 hrs by luciferase assay; format: functional, cell-based, Hepacivirus hominis; settings: Huh-7, 72 h; outline: as §1
Hepatitis C virus [14] = assay: Antiviral activity against Hepatitis C virus genotype 1b harboring F98C mutation transfected in human HuH7 cells after 72 hrs by luciferase assay; format: functional, cell-based, Hepacivirus hominis; settings: Huh-7, 72 h; outline: as §1

Row | Compound | CC50 [2] | EC50 (Hepatitis C virus [3]) | further results
1 | Cc1csc2nc(C(=O)N3CCN(C4CCCC4)C(=O)C3)c(Cl)n12 | > 10 µM |  | inhibition at 10 µM (Hepatitis C virus [1]): 53%
2 | CC(C)Cc1csc2nc(C(=O)N3CCN(C4CCCC4)C(=O)C3)c(Cl)n12 | > 10 µM | 0.74 µM | 
3 | O=C(c1nc2sc3ccccc3n2c1Cl)N1CCN(C2CC=CC2)C(=O)C1 | > 10 µM | 0.031 µM | EC50 (Hepatitis C virus [4]): 0.077 µM; EC50 (Hepatitis C virus [5]): 0.022 µM; EC50 (Hepatitis C virus [6]): 0.033 µM; EC50 (Hepatitis C virus [7]): 0.019 µM; EC50 (Hepatitis C virus [8]): 4.96 µM; EC50 (Hepatitis C virus [9]): 12.5 µM; EC50 (Hepatitis C virus [10]): 0.025 µM; EC50 (Hepatitis C virus [11]): 0.032 µM; EC50 (Hepatitis C virus [12]): 4.85 µM; EC50 (Hepatitis C virus [13]): 6.4 µM; EC50 (Hepatitis C virus [14]): 3.27 µM
4 | O=C(c1nc2sc3c(n2c1Cl)CCCCC3)N1CCN(C2CCCC2)C(=O)C1 | > 10 µM | 0.94 µM | 
5 | O=C(c1nc2scc(C3CC3)n2c1Cl)N1CCN([C@H]2CC[C@H](O)CC2)C(=O)C1 | > 10 µM | 0.89 µM | 
6 | O=C(c1nc2sc3c(n2c1Cl)CCC3)N1CCN(C2CCCC2)C(=O)C1 | > 10 µM | 0.13 µM | 
7 | Cc1c(C(C)C)sc2nc(C(=O)N3CCN(C4CCCC4)C(=O)C3)c(Cl)n12 | > 10 µM |  | inhibition at 10 µM (Hepatitis C virus [1]): 50%
8 | COc1ccc2c(c1)sc1nc(C(=O)N3CCN(C4CCCC4)C(=O)C3)c(Cl)n12 | > 10 µM | 8.63 µM | 
9 | O=C(c1nc2sc3cc(Cl)ccc3n2c1Cl)N1CCN(C2CCCC2)C(=O)C1 | > 10 µM | 1.85 µM | 
10 | CC(C)c1cn2c(Cl)c(C(=O)N3CCN(C4CCCC4)C(=O)C3)nc2s1 | > 10 µM | 1.32 µM | 
11 | O=C(c1nc2sc3cc(Br)ccc3n2c1Cl)N1CCN(C2CCCC2)C(=O)C1 | > 10 µM | 1.79 µM | 
12 | Cc1ccc2c(c1)sc1nc(C(=O)N3CCN(C4CCCC4)C(=O)C3)c(Cl)n12 | > 10 µM | 0.3 µM | 
13 | CC(C)Cc1c(Cl)sc2nc(C(=O)N3CCN(C4CCCC4)C(=O)C3)c(Cl)n12 | > 10 µM | 6.7 µM | 
14 | O=C(c1nc2scc(C3CC3)n2c1Cl)N1CCN(C2CC=CC2)C(=O)C1 | > 10 µM | 0.079 µM | 
15 | Cc1cn2c(Cl)c(C(=O)N3CCN(C4CCCC4)C(=O)C3)nc2s1 | > 10 µM |  | inhibition at 10 µM (Hepatitis C virus [1]): 46%
16 | O=C(c1nc2sc3ccccc3n2c1Cl)N1CCN([C@H]2CC[C@H](O)CC2)C(=O)C1 | > 10 µM | 0.33 µM | 
17 | O=C(c1nc2sccn2c1Cl)N1CCN(C2CCCC2)C(=O)C1 | > 10 µM | > 10 µM | 
18 | O=C1CCCc2c1sc1nc(C(=O)N3CCN(C4CCCC4)C(=O)C3)c(Cl)n21 | > 10 µM | > 10 µM | 
19 | O=C(c1nc2sc3ccccc3n2c1Cl)N1CCN(C2CCCC2)C(=O)C1 | > 10 µM | 0.092 µM | 
20 | CC1CCc2c(sc3nc(C(=O)N4CCN(C5CCCC5)C(=O)C4)c(Cl)n23)C1 (configuration not stated) | > 10 µM | 0.26 µM | 
21 | O=C(c1nc2sc3c(n2c1Cl)CCCC3)N1CCN(C2CCCC2)C(=O)C1 | > 10 µM | 0.19 µM | 
22 | CC1(C)CCc2c(sc3nc(C(=O)N4CCN(C5CCCC5)C(=O)C4)c(Cl)n23)C1 | > 10 µM | 1.12 µM | 
23 | O=C(c1nc2sc(Cl)c(C3CC3)n2c1Cl)N1CCN(C2CCCC2)C(=O)C1 | > 10 µM | 8.6 µM | 
